Where a name gives a salt, the structure may show the parent alone.
What was measured:
[1] = target: Melanocyte-stimulating hormone receptor (Homo sapiens, UniProt Q01726); assay: Agonist activity at human MC1R expressed in CHO cells after 4 hrs by luciferase reporter gene assay
In short: (§1)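 CHO-6xCRE-luc+ cells expressing the human receptor, plated at 4000 cells/well in DMEM/F12 with 10% FBS 48 h before assay. Switched to serum-free medium 16 h before compound addition, then incubated 4 h at 37 °C. Luciferase read after 10 min dark adaptation. Activity expressed as % of fold stimulation by 1 × 10^-7 M NDP-aMSH (duplicate control wells).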

[2] = target: Melanocortin receptor 4 (Homo sapiens, UniProt P32245); assay: Agonist activity at human MC4R expressed in CHO cells after 4 hrs by luciferase reporter gene assay; in short: as §1
Melanocortin receptor 4, sequence (P32245 whole entry): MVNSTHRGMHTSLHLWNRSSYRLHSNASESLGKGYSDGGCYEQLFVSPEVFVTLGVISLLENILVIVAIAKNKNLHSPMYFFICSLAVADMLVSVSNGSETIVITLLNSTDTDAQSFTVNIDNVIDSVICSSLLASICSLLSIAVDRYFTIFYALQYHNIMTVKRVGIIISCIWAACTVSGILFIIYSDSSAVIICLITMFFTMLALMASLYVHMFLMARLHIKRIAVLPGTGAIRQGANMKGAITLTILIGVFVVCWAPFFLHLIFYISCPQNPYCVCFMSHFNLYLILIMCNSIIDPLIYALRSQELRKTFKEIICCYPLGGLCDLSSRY

Melanocyte-stimulating hormone receptor, sequence (Q01726 whole entry): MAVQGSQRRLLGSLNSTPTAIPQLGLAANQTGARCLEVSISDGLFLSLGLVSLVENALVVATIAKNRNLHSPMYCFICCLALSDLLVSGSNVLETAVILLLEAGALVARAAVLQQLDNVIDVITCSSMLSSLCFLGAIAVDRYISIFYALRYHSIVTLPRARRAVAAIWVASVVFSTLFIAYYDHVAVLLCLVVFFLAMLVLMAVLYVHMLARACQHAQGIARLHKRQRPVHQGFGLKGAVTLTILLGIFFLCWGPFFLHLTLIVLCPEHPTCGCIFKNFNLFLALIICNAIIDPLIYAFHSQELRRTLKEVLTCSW

EC50 [1] [µM]	EC50 [2] [µM]	Compound
> 31.6		CC(C)N(C(=O)CN1C=CN(c2ccccc2)C(=O)[C@@H](Cc2n[nH]c3ccccc23)C1=O)c1ccccc1
	> 31.6	CC(C)N(C(=O)CN1C=CN(c2ccccc2)C(=O)C(Cc2n[nH]c3ccccc23)C1=O)c1ccc(O)cc1 (stereo unspecified)
> 31.6	> 31.6	COc1ccc(N(C(=O)CN2C=CN(C3CCCCC3)C(=O)C(Cc3ccccc3)C2=O)C(C)C)cc1 (racemic) [(+/-)-2-[4-Cyclohexyl-5,7-dioxo-6-(phenylmethyl)-4,5,6,7-tetrahydro-1H-1,4-diazepin-1-yl]-N-(1-methylethyl)-N-[4-(methyloxy)phenyl]acetamide]
> 31.6	> 31.6	COc1ccc(N(C(=O)CN2C=CN(C3CCCCC3)C(=O)C(Cc3n[nH]c4ccccc34)C2=O)C(C)C)cc1 (racemic) [(+/-)-2-[4-Cyclohexyl-6-(1H-indazol-3-ylmethyl)-5,7-dioxo-4,5,6,7-tetrahydro-1H-1,4-diazepin-1-yl]-N-(1-methylethyl)-N-[4-(methyloxy)phenyl]acetamide trifluoroacetate]
	> 31.6	COc1ccc(N(C(=O)CN2C=CN(Cc3ccccc3)C(=O)C(Cc3n[nH]c4ccccc34)C2=O)C(C)C)cc1 (racemic) [(+/-)-2-[6-(1H-Indazol-3-ylmethyl)-5,7-dioxo-4-(phenylmethyl)-4,5,6,7-tetrahydro-1H-1,4-diazepin-1-yl]-N-(1-methylethyl)-N-[4-(methyloxy)phenyl]acetamide]
	> 31.6	CC(C)N(C(=O)CN1C=CN(c2ccccc2)C(=O)C(Cc2n[nH]c3ccccc23)C1=O)c1ccc(N2CCOCC2)cc1 (racemic) [(+/-)-2-[6-(1H-Indazol-3-ylmethyl)-5,7-dioxo-4-phenyl-4,5,6,7-tetrahydro-1H-1,4-diazepin-1-yl]-N-(1-methylethyl)-N-[4-(4-morpholinyl)phenyl]acetamide]
	> 31.6	CC(C)N(C(=O)CN1C=CN(C)C(=O)C(Cc2n[nH]c3cc(F)ccc23)C1=O)c1ccc(F)cc1 (racemic) [(+/-)-2-{6-[(6-Fluoro-1H-indazol-3-yl)methyl]-4-methyl-5,7-dioxo-4,5,6,7-tetrahydro-1H-1,4-diazepin-1-yl}-N-(4-fluorophenyl)-N-(1-methylethyl)acetamide]
> 31.6	> 31.6	COc1ccc(N(C(=O)CN2C=CN(c3ccccc3)C(=O)C(Cc3nn(C)c4ccccc34)C2=O)C(C)C)cc1 (racemic) [(+/-)-N-(1-methylethyl)-2-{6-[(1-methyl-1H-indazol-3-yl)methyl]-5,7-dioxo-4-phenyl-4,5,6,7-tetrahydro-1H-1,4-diazepin-1-yl}-N-[4-(methyloxy)phenyl]acetamide]

From BindingDB's records for doi:10.1016/j.bmc.2010.01.049 (Glaxosmithkline, 2010)
